Where “and” joins values, the source holds several entries; their conditions need not be identical. Equal values may be shown once. Entries after “also recorded” stand apart in the source; their conditions may differ.
Columns and labels:
[1] = target: T1, carboxylesterase 1 (CES1) (Homo sapiens, UniProt P23141); test: Concentration response curves for inhibition of CES1; assay type: biochemical; conditions: 200 μM OST, CES1 S9; for IC50: read-out: IC50 (kratom alkaloids), alkaloid 0–128 μM, 1% DMSO
T1 sequence (P23141 18-567): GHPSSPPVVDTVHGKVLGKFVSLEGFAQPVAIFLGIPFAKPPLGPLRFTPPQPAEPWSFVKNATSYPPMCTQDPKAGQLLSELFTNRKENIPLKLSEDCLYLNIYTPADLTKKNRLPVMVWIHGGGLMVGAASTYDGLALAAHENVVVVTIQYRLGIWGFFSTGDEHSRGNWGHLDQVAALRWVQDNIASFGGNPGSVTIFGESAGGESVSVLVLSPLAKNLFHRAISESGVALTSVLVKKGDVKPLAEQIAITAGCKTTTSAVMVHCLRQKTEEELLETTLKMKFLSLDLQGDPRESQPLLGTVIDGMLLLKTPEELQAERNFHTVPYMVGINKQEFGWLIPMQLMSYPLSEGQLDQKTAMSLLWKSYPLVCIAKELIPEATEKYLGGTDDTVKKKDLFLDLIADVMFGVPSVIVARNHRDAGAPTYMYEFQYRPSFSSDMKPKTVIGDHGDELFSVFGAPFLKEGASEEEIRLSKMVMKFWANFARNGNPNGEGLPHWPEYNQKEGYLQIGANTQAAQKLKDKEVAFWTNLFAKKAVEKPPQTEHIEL
Procedure, shortened: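 CES1 S9 (supernatant, 9000g, from sonicated Flp-In-293 cells expressing wild-type CES1) at 20 μg/mL in 50 mM phosphate buffer. Test compound at 0–128 μM, or extracts at 0–128 μg/mL, in 1% DMSO with 200 μM oseltamivir, 15 min at 37°C. Stopped with 4 volumes acetonitrile containing ritalinic acid internal standard. Oseltamivir carboxylate measured by LC-MS/MS and expressed relative to DMSO control; IC50 fitted by modified Hill equation.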

[2] = target: T1, carboxylesterase 1 (CES1); test: Time-dependent inhibition of CES1; assay type: biochemical; conditions: for Ratio of Preincubation to No Preincubation (IC50, alkaloids): 30 min preincubation; for IC50: mean ± S.E., 200 μM OST
[3] = target: T1, carboxylesterase 1 (CES1); test: Reversible inhibition kinetics of CES1; assay type: biochemical; conditions: for α (reversible inhibition type): 1 = noncompetitive, infinity = competitive, between = mixed-type; for α (reversible inhibition type) / Vmax: mean ± S.D.; for type of reversible inhibition of CES1: from modified Michaelis-Menten model; for Vmax: OC formation, fit parameter, triplicate experiments
[4] = human, 2g dose of kratom; cited from earlier work
[5] = Preincubation 30 min with CES1 S9

corynantheidine
concentration dependence of CES1 inhibition [1]: concentration-dependent reversible inhibition | Ratio of Preincubation to No Preincubation (IC50, alkaloids) [2]: 0.993 | α (reversible inhibition type) [3]: 8.767 ± 2.734 | type of reversible inhibition of CES1 [3]: mixed-type reversible inhibitors; also recorded: mixed competitive-noncompetitive inhibition; also recorded: mixed competitive-noncompetitive inhibitors

CC[C@H]1CN2CCc3c([nH]c4cccc(OC)c34)[C@@H]2C[C@@H]1/C(=C\OC)C(=O)OC [speciogynine]
concentration dependence of CES1 inhibition [1]: concentration-dependent reversible inhibition | IC50 [1]: 54.3 µM | Ratio of Preincubation to No Preincubation (IC50, alkaloids) [2]: 1.22 | IC50 [2, 5]: 66.2 ± 29 µM

mitragynine
concentration dependence of CES1 inhibition [1]: concentration-dependent reversible inhibition | IC50 [1]: 38.9 µM and < 50 µM | Ratio of Preincubation to No Preincubation (IC50, alkaloids) [2]: 0.868 | IC50 ([2]; No preincubation): 38.9 ± 16.3 µM | IC50 [2, 5]: 33.8 ± 5.47 µM | α (reversible inhibition type) [3]: ∞ | Vmax [3]: 224.2 ± 24.37 nmol/min/mg protein | type of reversible inhibition of CES1 [3]: purely competitive inhibitor; also recorded: pure competitive inhibition

CC[C@@H]1CN2CCc3c([nH]c4cccc(OC)c34)[C@H]2C[C@@H]1/C(=C\OC)C(=O)OC [speciociliatine]
concentration dependence of CES1 inhibition [1]: concentration-dependent reversible inhibition | Ratio of Preincubation to No Preincubation (IC50, alkaloids) [2]: 1.18 | IC50 ([2]; No preincubation): 18.1 ± 4 µM | IC50 [2, 5]: 21.4 ± 2.48 µM | α (reversible inhibition type) [3]: 2.817 ± 1.666 | Vmax [3]: 210.5 ± 41.43 nmol/min/mg protein | type of reversible inhibition of CES1 [3]: mixed competitive-noncompetitive inhibitors | type of reversible inhibition of CES1 ([3]; listed as Speciociliatine): mixed-type reversible inhibitors; also recorded: mixed competitive-noncompetitive inhibition | Cmax [4]: 308 nM

C=C[C@H]1CN2CCc3c([nH]c4cccc(OC)c34)[C@@H]2C[C@@H]1/C(=C\OC)C(=O)OC [paynantheine]
concentration dependence of CES1 inhibition [1]: concentration-dependent reversible inhibition | IC50 [1]: 32.9 µM and < 50 µM | Ratio of Preincubation to No Preincubation (IC50, alkaloids) [2]: 1.38 | IC50 ([2]; No preincubation): 32.9 ± 7.2 µM | IC50 [2, 5]: 45.6 ± 14.1 µM | α (reversible inhibition type) [3]: 8.439 ± 6.336 | Vmax [3]: 232.2 ± 18.38 nmol/min/mg protein | type of reversible inhibition of CES1 [3]: mixed-type reversible inhibitors; also recorded: mixed competitive-noncompetitive inhibition; also recorded: mixed competitive-noncompetitive inhibitors

Source: paper PMC10606955 (Chemico-biological interactions, 2023)
